Measurements taken from ChEMBL document CHEMBL4725428 (ACS Med Chem Lett, 2020).
Activity calls are given as the source filed them. The calls are words filed in the database; no cut-off is given here.

Columns and labels:
[1] = biological target: T1, Protein cereblon/Focal adhesion kinase 1 (Homo sapiens, UniProt Q05397+Q96SW2); experiment: Protac activity at CRBN/FAK in human PA1 cells assessed as induction of FAK degradation at 10 nM incubated for 8 hrs by Western blot analysis relative to control; assay type: cell-based; details: PA-1
Method in brief: (§1)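 PA1 cells were treated at the indicated doses for 8 h, and FAK was quantified from immunoblots relative to untreated control. Data come from three independent experiments.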

[2] = biological target: T1, Protein cereblon/Focal adhesion kinase 1; experiment: Protac activity at CRBN/FAK in human PA1 cells assessed as induction of FAK degradation at 1 nM incubated for 8 hrs by Western blot analysis relative to control; assay type: cell-based; details: PA-1; method in brief: as §1
[3] = biological target: T2, Protein cereblon/Focal adhesion kinase 1 (Mus musculus) (UniProt P34152+Q8C7D2); experiment: Protac activity at CRBN/FAK in mouse TM3 cells assessed as reduction in FAK autophosphorylation at tyr 397 residue at <1 nM after 8 hrs by Western blot analysis; assay type: cell-based; details: dose nM <1, time 8.0 hrs
Method in brief: (§2)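 TM3 cells were treated at the indicated doses for 8 h, then immunoblotted for FAK phosphorylated at Tyr397.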

[4] = biological target: T1, Protein cereblon/Focal adhesion kinase 1; experiment: Protac activity at CRBN/FAK in human PA1 cells assessed as FAK degradation at 1 to 100 nM after 8 hrs in presence of 10 uM pomalidomide; assay type: cell-based; details: PA-1, dose nM 1-100, time 8.0 hrs
Method in brief: (§3)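 For ligand competition, PA1 cells were treated for 8 h with the degrader (1, 10 or 100 nM) alone, or with excess CRBN ligand pomalidomide (10 μM) or FAK ligand PF562271 (10 μM), alone or combined. FAK was read by immunoblot.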

[5] = biological target: T1, Protein cereblon/Focal adhesion kinase 1; experiment: Protac activity at CRBN/FAK in human PA1 cells assessed as FAK degradation at 1 to 100 nM after 8 hrs in presence of 10 uM PF562271; assay type: cell-based; details: PA-1, dose nM 1-100, time 8.0 hrs; method in brief: as §3
[6] = biological target: T1, Protein cereblon/Focal adhesion kinase 1; experiment: Protac activity at CRBN/FAK in human PA1 cells assessed as reduction FAK degradation at 1 to 100 nM after 8 hrs in presence of 5 uM MG132; assay type: cell-based; details: PA-1, dose nM 1-100, time 8.0 hrs
Method in brief: (§4)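 To test proteasome dependence, PA1 cells received the degrader (1, 10 or 100 nM) for 8 h, either alone or together with MG132 (5 μM) or carfilzomib (5 μM). Each inhibitor was also given alone. FAK was assessed by immunoblot.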

[7] = biological target: T1, Protein cereblon/Focal adhesion kinase 1; experiment: Protac activity at CRBN/FAK in human PA1 cells assessed as reduction FAK degradation at 1 to 100 nM after 8 hrs in presence of 5 uM carfilzomib; assay type: cell-based; details: PA-1, dose nM 1-100, time 8.0 hrs; method in brief: as §4
[8] = biological target: Protein cereblon/Focal adhesion kinase 1 (Mus musculus, UniProt P34152+Q8C7D2); experiment: Protac activity at CRBN/FAK in mouse TM3 cells assessed as induction of FAK degradation after 8 hrs by Western blot analysis; assay type: cell-based
Method in brief: (§5)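 Each cell line was exposed to graded concentrations for 8 h, and FAK protein was detected by immunoblot. DC50 is the concentration giving half-maximal FAK degradation.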

[9] = biological target: T1, Protein cereblon/Focal adhesion kinase 1; experiment: Protac activity at CRBN/FAK in human PA1 cells assessed as induction of FAK degradation after 8 hrs by Western blot analysis; assay type: cell-based; details: pa-1; method in brief: as §5
[10] = biological target: T1, Protein cereblon/Focal adhesion kinase 1; experiment: Protac activity at CRBN/FAK in human MDA-MB-436 cells assessed as induction of FAK degradation after 8 hrs by Western blot analysis; assay type: cell-based; method in brief: as §5
[11] = biological target: T1, Protein cereblon/Focal adhesion kinase 1; experiment: Protac activity at CRBN/FAK in human LNCAP cells assessed as induction of FAK degradation after 8 hrs by Western blot analysis; assay type: cell-based; method in brief: as §5
[12] = biological target: T1, Protein cereblon/Focal adhesion kinase 1; experiment: Protac activity at CRBN/FAK in human Ramos cells assessed as induction of FAK degradation after 8 hrs by Western blot analysis; assay type: cell-based; method in brief: as §5
[13] = biological target: T2, Protein cereblon/Focal adhesion kinase 1 (Mus musculus); experiment: Protac activity at CRBN/FAK in mouse TM3 cells assessed as reduction in FAK autophosphorylation at tyr 397 residue at 100 nM after 1 hr by Western blot analysis relative to control; assay type: cell-based; parameters: scale not given: the % may be the effect or the level left
Method in brief: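 In a time course, TM3 cells were exposed to 100 nM, and FAK and pFAK Tyr397 levels were followed by immunoblot at successive time points.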

[14] = biological target: T2, Protein cereblon/Focal adhesion kinase 1 (Mus musculus); experiment: Protac activity at CRBN/FAK in mouse TM3 cells assessed as reduction in FAK autophosphorylation at tyr 397 residue at 1 to 3000 nM after 8 hrs by Western blot analysis; assay type: cell-based; details: dose nM 1-3000, time 8.0 hrs; method in brief: as §2
TM3 = experiment: Antiproliferative activity against mouse TM3 cells assessed as effect on cell proliferation after 72 hrs by MTS assay; assay type: functional, cell-based
PA-1 = experiment: Antiproliferative activity against human PA1 cells assessed as effect on cell proliferation after 72 hrs by MTS assay; assay type: functional, cell-based
MDA-MB-436 = experiment: Antiproliferative activity against human MDA-MB-436 cells assessed as effect on cell proliferation after 72 hrs by MTS assay; assay type: functional, cell-based
LNCaP = experiment: Antiproliferative activity against human LNCAP cells assessed as effect on cell proliferation after 72 hrs by MTS assay; assay type: functional, cell-based
Ramos = experiment: Antiproliferative activity against human Ramos cells assessed as effect on cell proliferation after 72 hrs by MTS assay; assay type: functional, cell-based

| Activity [1] | Activity [2] | SMILES | further results |
| --- | --- | --- | --- |
| 65% | 40% | CN(c1ncccc1CNc1nc(Nc2ccc(C(=O)NCc3cn(CCOCCOCCNc4cccc5c4C(=O)N(C4CCC(=O)NC4=O)C5=O)nn3)cc2)ncc1C(F)(F)F)S(C)(=O)=O (stereo not given) |  |
| 90% | 62% | CN(c1ncccc1CNc1nc(Nc2ccc(NC(=O)c3cn(CCCCCOCC#Cc4cccc5c4C(=O)N(C4CCC(=O)NC4=O)C5=O)nn3)cc2)ncc1C(F)(F)F)S(C)(=O)=O (stereo not given) |  |
| 99% | 90% | CN(c1ncccc1CNc1nc(Nc2ccc(NC(=O)c3cn(CCOCCOCCNc4cccc5c4C(=O)N(C4CCC(=O)NC4=O)C5=O)nn3)cc2)ncc1C(F)(F)F)S(C)(=O)=O (stereo not given) | Activity [3]: Active; Activity [4]: inactive; Activity [5]: inactive; Activity [6]: inactive; Activity [7]: inactive; DC50 [8]: 0.31 nM; DC50 [9]: 0.08 nM; DC50 [10]: 0.33 nM; DC50 [11]: 0.37 nM; DC50 [12]: 0.04 nM; Activity [13]: > 50%; Activity [14]: Active; Activity (TM3): inactive; Activity (PA-1): inactive; Activity (MDA-MB-436): inactive; Activity (LNCaP): inactive; Activity (Ramos): inactive |
| 95% | 85% | CN(c1ncccc1CNc1nc(Nc2ccc(NC(=O)c3cn(CCCCCOCCCc4cccc5c4C(=O)N(C4CCC(=O)NC4=O)C5=O)nn3)cc2)ncc1C(F)(F)F)S(C)(=O)=O (stereo not given) |  |
| 93% | 67% | CN(c1ncccc1CNc1nc(Nc2ccc(NC(=O)c3cn(CCCCCCCCNc4cccc5c4C(=O)N(C4CCC(=O)NC4=O)C5=O)nn3)cc2)ncc1C(F)(F)F)S(C)(=O)=O (stereo not given) |  |
| 81% | 55% | CN(c1ncccc1CNc1nc(Nc2ccc(C(=O)NCc3cn(CCOCCNc4cccc5c4C(=O)N(C4CCC(=O)NC4=O)C5=O)nn3)cc2)ncc1C(F)(F)F)S(C)(=O)=O (stereo not given) |  |
| 90% | 32% | CN(c1nccnc1CNc1nc(Nc2ccc(NC(=O)c3cn(CCOCCNc4cccc5c4C(=O)N(C4CCC(=O)NC4=O)C5=O)nn3)cc2)ncc1C(F)(F)F)S(C)(=O)=O (stereo not given) |  |
| 92% | 35% | CN(c1nccnc1CNc1nc(Nc2ccc(NC(=O)c3cn(CCOCCOCCOCCNc4cccc5c4C(=O)N(C4CCC(=O)NC4=O)C5=O)nn3)cc2)ncc1C(F)(F)F)S(C)(=O)=O (stereo not given) |  |
| 0% | 0% | CN(c1ncccc1CNc1ncc(C(F)(F)F)c(Nc2ccc(NC(=O)c3cn(CCOCCOCCOCCNc4cccc5c4C(=O)N(C4CCC(=O)NC4=O)C5=O)nn3)cc2)n1)S(C)(=O)=O (stereo not given) |  |
| 90% | 62% | CN(c1ncccc1CNc1nc(Nc2ccc(NC(=O)c3cn(CCCCCCCC#Cc4cccc5c4C(=O)N(C4CCC(=O)NC4=O)C5=O)nn3)cc2)ncc1C(F)(F)F)S(C)(=O)=O (stereo not given) |  |
| 92% | 40% | CN(c1ncccc1CNc1nc(Nc2ccc(NC(=O)c3cn(CCOCCNc4cccc5c4C(=O)N(C4CCC(=O)NC4=O)C5=O)nn3)cc2)ncc1C(F)(F)F)S(C)(=O)=O (stereo not given) |  |
| 22% | 5% | CN(c1nccnc1CNc1nc(Nc2ccc(C(=O)NCc3cn(CCOCCOCCOCCNc4cccc5c4C(=O)N(C4CCC(=O)NC4=O)C5=O)nn3)cc2)ncc1C(F)(F)F)S(C)(=O)=O (stereo not given) |  |
| 60% | 32% | CN(c1nccnc1CNc1nc(Nc2ccc(C(=O)NCc3cn(CCOCCOCCNc4cccc5c4C(=O)N(C4CCC(=O)NC4=O)C5=O)nn3)cc2)ncc1C(F)(F)F)S(C)(=O)=O (stereo not given) |  |
| 0% | 0% | CN(c1ncccc1CNc1ncc(C(F)(F)F)c(Nc2ccc(NC(=O)c3cn(CCOCCNc4cccc5c4C(=O)N(C4CCC(=O)NC4=O)C5=O)nn3)cc2)n1)S(C)(=O)=O (stereo not given) |  |
| 2% | 0% | CN(c1ncccc1CNc1ncc(C(F)(F)F)c(Nc2ccc(NC(=O)c3cn(CCOCCOCCNc4cccc5c4C(=O)N(C4CCC(=O)NC4=O)C5=O)nn3)cc2)n1)S(C)(=O)=O (stereo not given) |  |
| 90% | 62% | CN(c1ncccc1CNc1nc(Nc2ccc(NC(=O)c3cn(CCOCCOCC#Cc4cccc5c4C(=O)N(C4CCC(=O)NC4=O)C5=O)nn3)cc2)ncc1C(F)(F)F)S(C)(=O)=O (stereo not given) |  |
| 82% | 30% | CN(c1ncccc1CNc1nc(Nc2ccc(NC(=O)c3cn(CCOCCOCCOCCOCCNc4cccc5c4C(=O)N(C4CCC(=O)NC4=O)C5=O)nn3)cc2)ncc1C(F)(F)F)S(C)(=O)=O (stereo not given) |  |
| 85% | 40% | CN(c1ncccc1CNc1nc(Nc2ccc(NC(=O)c3cn(CCCCCCCCCc4cccc5c4C(=O)N(C4CCC(=O)NC4=O)C5=O)nn3)cc2)ncc1C(F)(F)F)S(C)(=O)=O (stereo not given) |  |
| 94% | 46% | CN(c1ncccc1CNc1nc(Nc2ccc(NC(=O)c3cn(CCOCCOCCOCCNc4cccc5c4C(=O)N(C4CCC(=O)NC4=O)C5=O)nn3)cc2)ncc1C(F)(F)F)S(C)(=O)=O (stereo not given) |  |
| 30% | 10% | CN(c1ncccc1CNc1nc(Nc2ccc(C(=O)NCc3cn(CCOCCOCCOCCNc4cccc5c4C(=O)N(C4CCC(=O)NC4=O)C5=O)nn3)cc2)ncc1C(F)(F)F)S(C)(=O)=O (stereo not given) |  |
| 90% | 62% | CN(c1ncccc1CNc1nc(Nc2ccc(NC(=O)c3cn(CCOCCOCCCc4cccc5c4C(=O)N(C4CCC(=O)NC4=O)C5=O)nn3)cc2)ncc1C(F)(F)F)S(C)(=O)=O (stereo not given) |  |
| 96% | 71% | CN(c1nccnc1CNc1nc(Nc2ccc(NC(=O)c3cn(CCOCCOCCNc4cccc5c4C(=O)N(C4CCC(=O)NC4=O)C5=O)nn3)cc2)ncc1C(F)(F)F)S(C)(=O)=O (stereo not given) |  |
| 0% | 0% | CCN1C(=O)CCC(N2C(=O)c3cccc(NCCOCCOCCn4cc(C(=O)Nc5ccc(Nc6ncc(C(F)(F)F)c(NCc7cccnc7N(C)S(C)(=O)=O)n6)cc5)nn4)c3C2=O)C1=O (stereo not given) |  |
| 71% | 37% | CN(c1nccnc1CNc1nc(Nc2ccc(C(=O)NCc3cn(CCOCCNc4cccc5c4C(=O)N(C4CCC(=O)NC4=O)C5=O)nn3)cc2)ncc1C(F)(F)F)S(C)(=O)=O (stereo not given) |  |
